The source of these data is ChEMBL document CHEMBL1131218, “Antineoplastic agents. 379. Synthesis of phenstatin phosphate” (J Med Chem, 1998).

What is called IC50 is the concentration needed to halve the response being measured. One may read the inhibition as the share of the control response that was lost under treatment. The term GI50 denotes the concentration that inhibits growth by half.

≈ marks a conversion by molar mass, not a printed value.

Assay [1] is described as follows: Concentration to inhibit 50% of tubulin polymerization from bovine brain. More on the design: species or system Bos taurus. Summed up:
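Purified, electrophoretically homogeneous bovine brain tubulin at 1.0 mg/mL (10 μM) in 0.8 M monosodium glutamate pH 6.6 with 4% (v/v) DMSO and varying drug concentrations. Preincubated 15 min at 30 °C, chilled on ice, then GTP added (0.4 mM final). Assembly started by a jump from 0 to 30 °C and followed by turbidity. IC50 taken from extent of assembly at 20 min. Active compounds run in at least three independent experiments.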

For assay [2], the species on record is Bos taurus. The assay is described as follows: Percentage inhibition of colchicine binding to tubulin by compound was evaluated. More on the design: concentration or dose not given beside the values. The following applies: concentration not given here.
Assay [3] concerns Panel NCI-60 (60 carcinoma cell lines). The assay is described as follows: The compound was tested for the concentration for 50% growth inhibition of NCI 60 cell line human tumor screen expressed in 10e-8 M. It counts as functional. Summed up:
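NCI 60-cell-line screen, run in triplicate. Compounds tested in three concentration ranges (top 10⁻⁵, 10⁻⁶ and 10⁻⁷ M), each with five 10-fold dilutions. The mean panel GI50 across lines is reported with SD.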

For assay [4], the system named is KM-20L2. The assay is described as follows: The compound was tested for the concentration to inhibit 50% of colon KM20L2 cell lines. It counts as functional. The following applies: Homo sapiens.
For assay [5], the system named is NCI-H460. Nature of the assay: The compound was tested for the concentration to inhibit 50% lung-NSC NCI-H460 cell lines. Format: functional. The following applies: Homo sapiens.
In assay [6] the test system is OVCAR. The assay is described as follows: The compound was tested for the concentration to inhibit 50% of ovarian OVCAR cell lines. It counts as functional. The following applies: Homo sapiens.
Assay [7] deals with P388. The assay is described as follows: The compound was tested for the concentration to inhibit 50% of leukemia P388 cell lines. Format: functional. The following applies: Mus musculus.
In assay [8] the test system is SF-295. The assay is described as follows: The compound was tested for the concentration to inhibit 50% of CNS SF-295 cell lines. The following applies: Homo sapiens. Format: functional.
Assay [9] has as its system SK-MEL-5. Nature of the assay: The compound was tested for the concentration to inhibit 50% of melanoma SK-MEL-5 cell lines. It counts as functional. The following applies: Homo sapiens.
In assay [10] the test system is A498. Nature of the assay: The compound was tested for the concentration to inhibit 50% of renal A498 cell lines. It counts as functional. The following applies: Homo sapiens.
Assay [11] concerns the target Tubulin (Bos taurus, UniProt Q6B856+Q862L2+Q862F3). The assay is described as follows: The compound was tested for the concentration to inhibit 50% of tubulin polymerization. It counts as protein assay. The essentials:
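Purified bovine brain tubulin at 1.0 mg/mL (10 μM) in 0.8 M monosodium glutamate pH 6.6 with 4% DMSO. Drug was preincubated with tubulin for 15 min at 30 °C, then chilled. GTP was added to 0.4 mM and assembly started by a jump from 0 to 30 °C, followed by spectrophotometer.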

In assay [1], `COc1ccc(Cc2cc(OC)c(OC)c(OC)c2)cc1` showed a 50% inhibitory concentration (IC50) of 4.4 µM. Further, the inhibition in assay [2] is 56%.

With `COc1cc(C(=O)c2cc(F)cc(F)c2)cc(OC)c1OC`, the GI50 in [3] was determined as 4.94 µM. In [1], the half-inhibitory concentration (IC50) was 39 µM. This molecule also displayed an inhibition in [2] of 0%.

Regarding `COc1ccc(C(=O)c2cc(OC)c(OC)c(OC)c2)cc1O` [PHENSTATIN], the concentration for 50% growth inhibition (GI50) was determined as 0.04 µg/mL (≈ 0.126 µM) in assay [4]; 0.0601 µM in assay [3]; 0.0057 µg/mL (≈ 0.0179 µM) in [5]; 0.0023 µg/mL (≈ 0.00723 µM) in [6]; 0.0033 µg/mL (≈ 0.0104 µM) in assay [7]; 0.052 µg/mL (≈ 0.163 µM) in [8]. The values for the concentration for 50% growth inhibition (GI50) in [9] and in assay [10] were 0.0038 µg/mL (≈ 0.0119 µM) and 0.38 µg/mL (≈ 1.19 µM), respectively. This molecule also displayed a 50% inhibitory concentration (IC50) in assay [1] of 1 µM. The inhibition in assay [2] was determined as 86%.

For `COc1ccc(CCc2cc(OC)c(OC)c(OC)c2)cc1O`, in assay [1], half-maximal inhibition (IC50) was put at 2.1 µM. Moreover, in [2], the inhibition stood at 77%.

`COc1cc(C(=O)c2ccc3c(c2)OCO3)cc(OC)c1OC`: growth in assay [3] was halved (GI50) at 2.7 µM. In assay [1], the half-maximal inhibitory concentration (IC50) is 15 µM. In addition, the inhibition in assay [2] came out at 0%.

Turning to `COc1ccc(C(=O)c2cc(OC)c(OC)c(OC)c2)cc1OP(=O)([O-])O.[Na+]`, the GI50 is 0.27 µg/mL in assay [4]; 0.035 µg/mL in assay [5]; 0.0025 µg/mL in assay [6]; below 0.001 µg/mL in assay [7]; 0.012 µg/mL in assay [8]; 0.0047 µg/mL in [9]. For the same molecule, the GI50 in assay [10] worked out at 0.05 µg/mL. Also, the IC50 in assay [11] turned out to be 21 µM. In assay [2], this molecule yielded an inhibition of 37%.

In turn, `COc1cc(C(=O)c2cc(Cl)cc(Cl)c2)cc(OC)c1OC` came in with a concentration for 50% growth inhibition (GI50) in assay [3] of 5.12 µM. Also, half-maximal inhibition in assay [1] (IC50) required 36 µM. In assay [2], this molecule registered an inhibition of 1%.

In turn, `COc1cc(C(=O)c2cc(C)cc(C)c2)cc(OC)c1OC` registered a GI50 in assay [3] of 3.48 µM. In assay [1], the half-maximal inhibitory concentration (IC50) was determined as 11 µM. In assay [2], this molecule displayed an inhibition of 7%.

In the case of `COc1ccc(/C=C\c2cc(OC)c(OC)c(OC)c2)cc1OP(=O)([O-])[O-].[Na+].[Na+]` [FOSBRETABULIN DISODIUM], the GI50 was found to be 0.34 µg/mL in [4]; 0.029 µg/mL in [5]; 0.023 µg/mL in assay [6]; 0.0004 µg/mL in assay [7]; 0.036 µg/mL in assay [8]; 0.041 µg/mL in [9]. The same molecule displayed a GI50 in assay [10] of 0.041 µg/mL. Further, in [11], the concentration for half-maximal inhibition (IC50) is above 80 µM. In assay [2], this molecule displayed an inhibition of 4%.

For the molecule `COc1ccc(/C=C\c2cc(OC)c(OC)c(OC)c2)cc1`, the half-maximal inhibitory concentration (IC50) in [11] came to 1.3 µM. In assay [2], the inhibition is 97%.

As to `COc1ccc(Cc2cc(OC)c(OC)c(OC)c2)cc1O`, in assay [1], the IC50 is 3.3 µM. Moreover, in [2], the inhibition is 65%.

`COc1ccc(C(=O)c2cc(OC)c(OC)c(OC)c2)cc1OC` returned a 50% growth inhibitory concentration (GI50) in assay [3] of 5.11 µM. In [1], the half-inhibitory concentration (IC50) worked out at 15 µM. Moreover, the inhibition in [2] worked out at 1%.

For `COc1ccc(CCc2cc(OC)c(OC)c(OC)c2)cc1`, the IC50 in [1] stood at 3.2 µM. This molecule also registered an inhibition in [2] of 54%.

The molecule `COc1cc(OC)cc(C(=O)c2cc(OC)c(OC)c(OC)c2)c1` displayed a GI50 in assay [3] of 0.543 µM. This molecule displayed an IC50 in assay [1] of 3.6 µM. Besides, the inhibition in assay [2] was found to be 58%.

Regarding `COc1ccc(C(=O)c2cc(OC)c(OC)c(OC)c2)cc1OC(C)=O`, in [11], the IC50 was 3.5 µM. In [2], this molecule came in with an inhibition of 71%.

In assay [2], `COc1ccc(/C=C\c2cc(OC)c(OC)c(OC)c2)cc1O` returned an inhibition of 97%.
